Calls of active or inactive are those of the source. No cut-off for these calls is given here.
Tests used:
IGROV-1 [1] = assay: Antiproliferative activity against human IGROV1 cells expressing human RFC, FRalpha and PCFT assessed as reduction of viable cells after 96 hrs; assay type: functional, cell-based; conditions: IGROV-1, 96 h
IGROV-1 [2] = assay: Antitumor activity against human IGROV1 cells expressing human RFC, FRalpha and PCFT xenografted in SCID mouse assessed as tumor growth inhibition at 40 mg/kg, iv administered on days 3, 7, […], […], and […] postimplantation; assay type: functional
[3] = target: T1, Proton-coupled folate transporter (Homo sapiens) (UniProt Q96NT5); assay: Inhibition of human PCFT-mediated [3H]MTX uptake expressed in chinese hamster R2 cells at pH 6.8 […] relative to PMX; assay type: cell-based; conditions: concentration not given here
T1 sequence (whole entry): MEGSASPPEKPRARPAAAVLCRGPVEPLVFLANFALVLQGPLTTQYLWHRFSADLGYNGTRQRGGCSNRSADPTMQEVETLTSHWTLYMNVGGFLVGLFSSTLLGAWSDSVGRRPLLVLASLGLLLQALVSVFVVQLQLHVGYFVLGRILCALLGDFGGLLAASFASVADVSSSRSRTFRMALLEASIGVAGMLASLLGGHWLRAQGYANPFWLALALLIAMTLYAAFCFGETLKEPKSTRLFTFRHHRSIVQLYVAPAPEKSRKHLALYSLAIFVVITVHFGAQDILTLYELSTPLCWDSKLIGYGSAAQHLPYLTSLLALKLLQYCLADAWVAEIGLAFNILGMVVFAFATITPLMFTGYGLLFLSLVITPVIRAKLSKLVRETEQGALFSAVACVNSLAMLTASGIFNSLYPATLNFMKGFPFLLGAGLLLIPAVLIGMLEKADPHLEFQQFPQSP

[4] = Antiproliferative activity against chinese hamster RT16 cells expressing human FRalpha assessed as reduction of viable cells after 96 hrs in the presence of 200 nM folic acid; assay type: functional, cell-based; conditions: Cricetulus griseus, RT16, 96 h
In short: (§1)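 Same 96 h CellTiter-blue proliferation set-up in folate-free RPMI/10% dFBS with 2 nM leucovorin. Run in parallel incubations that included 200 nM folic acid alongside the antifolate, to establish FR-dependent uptake.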

Mus musculus [5] = assay: Toxicity in human IGROV1 cells expressing human RFC, FRalpha and PCFT xenografted SCID mouse assessed as reversible weight loss at 25 to 40 mg/kg, iv administered on days 3, 7, 11, 15, and 19 postimplantation; assay type: organism-based, IGROV-1; set-up: dose 25-40 mg/kg, route intravenous; conditions: in vivo
In short: (§2)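 Female ICR SCID mice, 10 weeks old, on a folate-deficient diet from 24 days before implant. Bilateral subcutaneous IGROV1 tumour fragments (30–60 mg, by trocar); mice pooled, then randomised. IV dosing on days 3, 7, 11, 15 and 19. Mice weighed daily; tumours measured by caliper 2–3 times weekly; mice sacrificed at 1500 mg tumour burden. Weight-loss nadir and recovery recorded.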

Mus musculus [6] = assay: Toxicity in human IGROV1 cells expressing human RFC, FRalpha and PCFT xenografted SCID mouse assessed as weight loss at 25 mg/kg, iv administered on days 3, 7, 11, 15, and 19 postimplantation measured on day 27 post last treatment; assay type: organism-based, IGROV-1; set-up: dose 25 mg/kg, route intravenous; conditions: in vivo
In short: (§3)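 Female ICR SCID mice (10 weeks old) were fed a folate-deficient or folate-replete diet from 24 days before implant. IGROV1 tumor fragments (30–60 mg) were implanted bilaterally s.c. by trocar, and mice were randomized. Dosing was i.v. on a Q4dx5 schedule (days 3, 7, 11, 15, 19). Mice were weighed daily to track weight-loss nadir and recovery.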

IGROV-1 [7] = assay: Antitumor activity against human IGROV1 cells expressing human RFC, FRalpha and PCFT xenografted in SCID mouse assessed as tumor growth inhibition at 25 mg/kg, iv administered on days 3, 7, […], […], and […] postimplantation; assay type: functional
R2 [8] = assay: Antiproliferative activity against chinese hamster R2 cells expressing human PCFT assessed as growth inhibition in the presence of 320 uM AICA; assay type: functional, cell-based; conditions: Cricetulus griseus
In short: (§4)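 R2/hPCFT4 cells were grown in folate-free RPMI with 25 nM leucovorin and 10% dFBS and exposed to antifolate for up to 96 h. Rescue co-incubations used thymidine (10 µM), adenosine (60 µM) and AICA (320 µM), alone or combined. Viability was read by CellTiter-blue.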

[9] = Antiproliferative activity against chinese hamster R2(VC) cells assessed as reduction of viable cells after 96 hrs; conditions: Cricetulus griseus
IGROV-1 [10] = assay: Antiproliferative activity against human IGROV1 cells expressing human RFC, FRalpha and PCFT assessed as reduction of viable cells after 96 hrs in the presence of 200 nM folic acid; assay type: functional, cell-based; conditions: IGROV-1, 96 h; in short: as §1
Mus musculus [11] = assay: Toxicity in human IGROV1 cells expressing human RFC, FRalpha and PCFT xenografted SCID mouse assessed as weight loss at 25 mg/kg, iv administered on days 3, 7, 11, 15, and 19 postimplantation measured on day 13; assay type: organism-based, IGROV-1; set-up: dose 25 mg/kg, route intravenous; conditions: in vivo; in short: as §2
Mus musculus [12] = assay: Toxicity in human IGROV1 cells expressing human RFC, FRalpha and PCFT xenografted SCID mouse assessed as weight loss at 40 mg/kg, iv administered on days 3, 7, 11, 15, and 19 postimplantation measured on day 21; assay type: organism-based, IGROV-1; set-up: dose 40 mg/kg, route intravenous; conditions: in vivo; in short: as §2
[13] = Inhibition of GARFTase in chinese hamster R2 cells expressing human PCFT assessed as incorporation of [14C]glycine into [14C]formyl GAR in the presence of 4 uM azaserine; assay type: cell-based, Cricetulus griseus
KB [14] = assay: Antiproliferative activity against human KB cells expressing human RFC, FRalpha and PCFT assessed as reduction of viable cells after 96 hrs in the presence of 200 nM folic acid; assay type: functional, cell-based; in short: as §1
[15] = Antiproliferative activity against chinese hamster PC43-10 expressing human RFC assessed as reduction of viable cells after 96 hrs; assay type: functional; conditions: Cricetulus griseus, PC43-10, 96 h
[16] = target: T1, Proton-coupled folate transporter (Homo sapiens); assay: Inhibition of human PCFT-mediated [3H]MTX uptake expressed in chinese hamster R2 cells at pH 5.5 by dixon plot analysis relative to PMX; assay type: cell-based; conditions: concentration not given here
R2 [17] = assay: Antiproliferative activity against chinese hamster R2 cells expressing human PCFT assessed as growth inhibition in the presence of 60 uM adenosine; assay type: functional, cell-based; conditions: Cricetulus griseus; in short: as §4
R2 [18] = assay: Decrease in intracellular ATP concentration in chinese hamster R2 cells expressing human PCFT at 1 uM after 24 hrs by HPLC relative to control at pH 6.8; assay type: functional, Cricetulus griseus; set-up: scale not given: the % may be the effect or the level left
In short: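 R2/hPCFT4 CHO cells seeded in folate-free RPMI 1640 with 10% dialysed FBS and 25 nM leucovorin (pH 7.2). After 24 h, switched to the same medium buffered to pH 6.8 with 25 mM PIPES/25 mM HEPES. Drug at 1 µM, or vehicle (0.5% DMSO or H2O), for 24 h. Nucleotides extracted; ATP quantified by HPLC against vehicle control.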

IGROV-1 [19] = assay: Antitumor activity against human IGROV1 cells expressing human RFC, FRalpha and PCFT xenografted in standard folate diet fed SCID mouse assessed as tumor growth inhibition at 25 to 40 mg/kg, iv administered on days 3, 7, […], […], and […] postimplantation; assay type: functional; conditions: dose mg/kg 25-40
KB [20] = assay: Antiproliferative activity against human KB cells expressing human RFC, FRalpha and PCFT assessed as reduction of viable cells after 96 hrs; assay type: functional, cell-based
Mus musculus [21] = assay: Toxicity in human IGROV1 cells expressing human RFC, FRalpha and PCFT xenografted SCID mouse assessed as weight loss at 40 mg/kg, iv administered on days 3, 7, 11, 15, and 19 postimplantation measured on day 10 post last treatment; conditions: in vivo
R2 [22] = assay: Antiproliferative activity against chinese hamster R2 cells expressing human PCFT assessed as inhibition of colony formation after 10 to 14 days; assay type: functional, cell-based, Cricetulus griseus
R2 [23] = assay: Antiproliferative activity against chinese hamster R2 cells assessed as reduction of viable cells after 96 hrs; conditions: Cricetulus griseus, R2, 96 h
Mus musculus [24] = assay: Toxicity in human IGROV1 cells expressing human RFC, FRalpha and PCFT xenografted SCID mouse assessed as weight loss at 25 mg/kg, iv administered on days 3, 7, 11, 15, and 19 postimplantation measured on day 8 post last treatment; assay type: organism-based, IGROV-1; set-up: dose 25 mg/kg, route intravenous; conditions: in vivo; in short: as §3
Mus musculus [25] = assay: Toxicity in human IGROV1 cells expressing human RFC, FRalpha and PCFT xenografted SCID mouse assessed as mortality at 25 to 40 mg/kg, iv administered on days 3, 7, […], […], and […] postimplantation; assay type: organism-based, IGROV-1; conditions: in vivo

## Nc1nc2[nH]c(CCCc3ccc(C(=O)N[C@@H](CCC(=O)O)C(=O)O)s3)cc2c(=O)[nH]1
IGROV-1 [1]
  IC50: 0.55 nM
IGROV-1 [2]
  T/C: 14%
[3]
  inhibition: 18%
[4]
  IC50: > 1000 nM
Mus musculus [5]
  Activity: 2.7%
Mus musculus [6]
  Activity: Non-toxic
IGROV-1 [7]
  T/C: 16%
R2 [8]
  Activity: inactive
[9]
  IC50: 288 nM
IGROV-1 [10]
  IC50: > 1000 nM
Mus musculus [11]
  Activity: 6.3%
Mus musculus [12]
  Activity: 9.4%
[13]
  IC50: 0.69 nM
KB [14]
  IC50: > 1000 nM
[15]
  IC50: 101 nM
[16]
  inhibition: 35%
R2 [17]
  Activity: inactive
R2 [18]
  Activity: 90%
IGROV-1 [19]
  T/C: 67%
KB [20]
  IC50: 0.26 nM
Mus musculus [21]
  Activity: Non-toxic
R2 [22]
  IC50: 1.4 nM
R2 [23]
  IC50: 274 nM
Mus musculus [24]
  Activity: Non-toxic
Mus musculus [25]
  Activity: Non-toxic

— ChEMBL document CHEMBL1833876 (J Med Chem, 2011)
